“Also recorded” adds a separate entry of the source. No end group written: not given here.
Tests used:
Format in all cases: physicochemical
[1] = AFM surface morphology of amyloid fibrils; conditions: 1.5 mg/mL, pH 3.8, 24 h mixing at 37 °C, 5 µL dried on mica
Procedure, shortened: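 Hexapeptide at a final 1.5 mg/mL, pH 3.8, was stirred at 500–600 rpm at 37 °C for 24 h. This was the same stock used for FTIR and ECD. The 24-h solution was dropped on freshly cleaved mica and vacuum-dried for 24 h. Images were taken in dynamic mode near densely packed areas, with a 10×10 µm window and 512 pixels per line.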

[2] = Amyloid formation monitored by time-dependent far-UV ECD spectroscopy; conditions: for amyloid formation in 50% MeOH (in words) / time to form amyloid in 50% MeOH: 50% MeOH:50% H2O (ε = 51.347); for amyloid formation in 50% MeOH (in words) / time to form β-sheets / B-type ECD spectrum in water / amyloid formation in 10% EtOH (in words) / time to form amyloid in 50% MeOH: 37 °C; for amyloid formation in 50% MeOH (in words) / time to form β-sheets / B-type ECD spectrum in water / amyloid formation in 10% EtOH (in words): stirred 500–600 rpm; for amyloid formation in 50% MeOH (in words) / amyloidogenicity overall (in words) / amyloid formation in 10% EtOH (in words): ECD; for time to form β-sheets / B-type ECD spectrum in water: 100% H2O; for time to form β-sheets / B-type ECD spectrum in water / time to form amyloid in 50% MeOH: ECD read-out; for amyloidogenicity overall (in words): all tested conditions (H2O, 10% EtOH, 50% MeOH), FTIR, AFM; for amyloid formation in 10% EtOH (in words): 10% EtOH:90% H2O (ε = 68.742); for time to form amyloid in 50% MeOH: stirred
Procedure, shortened: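 Peptides were dissolved at 0.15–1.50 mg/mL in water, 10% EtOH or 50% MeOH. Concentration was set by A280 of 5-fold dilutions (ε Tyr 1280, Trp 5690 M⁻¹ cm⁻¹), with pH adjusted by NaOH/HCl. Samples were stirred at 500–600 rpm, 37 °C, and measured directly at 0–168 h. Spectra covered 185–260 nm, 0.1 mm cell, 25 °C, three scans averaged, solvent-subtracted, Savitzky–Golay smoothed, and converted to mean residue ellipticity.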

[3] = Water solubility / peptide concentration needed for amyloid formation; conditions: pure water

AFM morphology (in words) [1]	amyloid formation in 50% MeOH (in words) [2]	time to form β-sheets / B-type ECD spectrum in water [2] [h]	amyloidogenicity overall (in words) [2]	amyloid formation in 10% EtOH (in words) [2]	ECD mean residue ellipticity Θ at 202 nm ([2]; 50% MeOH, B-type signal) [deg cm^2 dmol^−1]	time to form amyloid in 50% MeOH [2]	ECD mean residue ellipticity Θ, positive maximum at 208 nm ([2]; B-type spectrum after 24 hours)	Substance	water solubility (in words) [3]
Fibrillar amyloid formation								GNNQQNY [GNNQQNY, reference compound]	
Fibrillar amyloid formation	form amyloid	1	highly amyloidogenic	form amyloid				LYIQWL [LYIQWL]	
	form amyloid		highly amyloidogenic	form amyloid				LYIQNL [LYIQNL]	

Continued, substance first:

Substance	AFM morphology (in words) [1]	amyloid formation in 50% MeOH (in words) [2]	time to form β-sheets / B-type ECD spectrum in water [2] [h]	amyloidogenicity overall (in words) [2]	amyloid formation in 10% EtOH (in words) [2]	ECD mean residue ellipticity Θ at 202 nm ([2]; 50% MeOH, B-type signal) [deg cm^2 dmol^−1]	time to form amyloid in 50% MeOH [2]	ECD mean residue ellipticity Θ, positive maximum at 208 nm ([2]; B-type spectrum after 24 hours)	water solubility (in words) [3]
NNQQWL [NNQQWL]	no detectable structures	No amyloid formation was observed	> 144	resists amyloid formation					
NNQQNL [NNQQNL]	empty AFM image	very slow amyloid formation							
NNQQNY [NNQQNY]	Fibrillar amyloid formation	β‐sheets formed; also recorded: forms amyloid in 50% MeOH		highly amyloidogenic	preventing amyloid formation	~53000	within hours; also recorded: a few hours		highly water‐soluble
LNIQWL [LNIQWL]	granular			remains amyloidogenic					
LYQQNY [LYQQNY]		Amyloid formation is confirmed		highly amyloidogenic	Amyloid formation is confirmed			~+57000 deg cm^2 dmol^−1	
NNIQWL [NNIQWL]	no evidence of filament formation			did not form amyloid under any of the tested conditions					
LNQQNY [LNQQNY]				highly amyloidogenic	forms amyloid very slowly		≤ 24 h		
LYIQNY [LYIQNY]		rapid amyloid formation; also recorded: faster assembly		highly amyloidogenic	rapid amyloid formation				water‐soluble

Source: paper PMC12099175 (Chemistry (Weinheim an Der Bergstrasse, Germany), 2025)
